Data on six molecules can be found in ChEMBL document CHEMBL4393672, “High affinity CXCR4 inhibitors generated by linking low affinity peptides” (Eur J Med Chem, 2019).

The target in data set [1] is T1, C-X-C chemokine receptor type 4 (Homo sapiens, UniProt P61073). The data set is described as follows: Competitive binding affinity to CXCR4 receptor (unknown origin) expressed in CHO cells incubated for 40 mins by 12G5 antibody based fluorescence analysis. In kind it is cell-based.
Data set [2] addresses T1, C-X-C chemokine receptor type 4. The data set is described as follows: Competitive binding affinity to CXCR4 in human SupT1 cells incubated for 40 mins by 12G5 antibody based fluorescence analysis. Format: cell-based.
Data set [3] has as its system C-X-C chemokine receptor type 4 (Homo sapiens), P61073 [D97A]. The experiment in a line: Binding affinity to CXCR4 D97A mutant (unknown origin) expresssed in CHO cells at 200 nM incubated for 30 mins by 12G5 antibody based fluorescence analysis. In kind it is cell-based. The method in brief:
(§1)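 Wild-type or mutant CXCR4 cells (5×10⁵/well) incubated with single 200 nM concentration in FACS buffer (0.5% BSA, 0.05% azide in PBS) plus 12G5 anti-CD184 antibody, 30 min on ice; washed, FITC anti-mouse IgG 30 min on ice; fluorescence 485ex/528em; duplicates, ≥3 independent experiments, normalized as percent of control.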

The subject of data set [4] is Human immunodeficiency virus 1. The data set is described as follows: Antiviral activity against Human immunodeficiency virus 1 NL4-3 infected in human PBMC cells assessed as inhibition of extracellular p24 level preincubated with cells for 2 hrs followed by viral infection for 2 hrs and measured after 5 days by ELISA. Background: An ELISA detects its analyte on a solid surface through an enzyme-linked reagent.

For data set [5], the system named is C-X-C chemokine receptor type 4 (Homo sapiens), P61073 [W94A]. The data set is described as follows: Competitive binding affinity at CXCR4 W94A mutant (unknown origin) expressed in CHO cells at 200 nM incubated for 30 mins by 12G5 antibody based fluorescence analysis. Format: cell-based. Summed up: as §1
In data set [6] the test system is C-X-C chemokine receptor type 4 (Homo sapiens), P61073 [E288Q]. The experiment in a line: Binding affinity to CXCR4 E288Q mutant (unknown origin) expresssed in CHO cells at 200 nM incubated for 30 mins by 12G5 antibody based fluorescence analysis. Format: cell-based. The method in brief: as §1
Data set [7] relates to C-X-C chemokine receptor type 4 (Homo sapiens), P61073 [Y45A]. The data set is described as follows: Competitive binding affinity to CXCR4 Y45A mutant (unknown origin) expressed in CHO cells at 200 nM incubated for 30 mins by 12G5 antibody based fluorescence analysis. In kind it is cell-based. The method in brief:
as §1

Data set [8] relates to C-X-C chemokine receptor type 4 (Homo sapiens), P61073 [D262N]. The experiment in a line: Binding affinity to CXCR4 D262N mutant (unknown origin) expresssed in CHO cells at 200 nM incubated for 30 mins by 12G5 antibody based fluorescence analysis. In kind it is cell-based. The method in brief: as §1
Data set [9] has as its system C-X-C chemokine receptor type 4 (Homo sapiens), P61073 [Y116A]. The data set is described as follows: Competitive binding affinity at CXCR4 Y116A mutant (unknown origin) expressed in CHO cells at 200 nM incubated for 30 mins by 12G5 antibody based fluorescence analysis. In kind it is cell-based. Summed up: as §1
The subject of data set [10] is C-X-C chemokine receptor type 4 (Homo sapiens), P61073 [W195A]. The experiment in a line: Competitive binding affinity to CXCR4 W195A mutant (unknown origin) expresssed in CHO cells at 200 nM incubated for 30 mins by 12G5 antibody based fluorescence analysis. Format: cell-based. The method in brief: as §1
The test system of data set [11] is Human immunodeficiency virus 1. The experiment in a line: Antiviral activity against Human immunodeficiency virus 1 NL4-3 infected in human PBMC cells assessed as reduction in intracellular p24 level at 100 nM preincubated with cells 2 hrs followed by viral infection and measured after 24 hrs by ELISA. Format: functional. The method in brief:
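PBMCs from healthy donors (2.5×10^6 cells/mL) were exposed to compound for 2 h, washed, and infected with HIV-1 NL4-3 at MOI 0.02 for 2 h at 37°C. Cells were washed, resuspended in complete medium and incubated 24 h. Cells were then lysed with protease inhibitor, and intracellular p24 was quantified by ELISA.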

The target in data set [12] is T1, C-X-C chemokine receptor type 4. The experiment in a line: Inhibition of N-terminal flag-tagged CXCR4 (unknown origin) internalization expressed in CHO cells incubated for 45 mins and measured after 1 hr by FITC-labeled anti-flag antibody based fluorescence analysis.
The nature of data set [13]: Stability of compound in water assessed as compound remaining at 1mM at 37 degC after 48 hrs by HPLC analysis relative to control. Format: physicochemical. The settings on record: read-out: Stability.
Data set [14] addresses T1, C-X-C chemokine receptor type 4. The experiment in a line: Antagonist activity at CXCR4 receptor in human SupT1 cells assessed as inhibition of SDF-1alpha-induced calcium release preincubated for 2 to 3 mins followed by SDF-1alpha addition by Fluo-4AM dye based fluorescence assay. Format: functional, cell-based. Summed up: (§2)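 SupT1 cells loaded with Fluo-4AM (2 µM) plus probenecid (5 µM) for 30 min at 37°C in HBSS/20 mM HEPES, washed; 1×10⁶ cells/mL exposed to compound 2–3 min, then stimulated with 50 nM SDF-1α; fluorescence read at […]/510em.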

For data set [15] the target is unchanged. The data set is described as follows: Antagonist activity at CXCR4 receptor in human SupT1 cells assessed as inhibition of SDF-1alpha-induced calcium release at 1 uM preincubated for 2 to 3 mins followed by SDF-1alpha addition by Fluo-4AM dye based fluorescence assay relative to control. Format: functional, cell-based. Summed up: as §2

Each structure is given as a SMILES string. The source made the active and inactive calls. No cut-off for these calls is given here. Residues, ends and D or L forms follow the SMILES beside them.

T1 sequence (P61073 whole entry): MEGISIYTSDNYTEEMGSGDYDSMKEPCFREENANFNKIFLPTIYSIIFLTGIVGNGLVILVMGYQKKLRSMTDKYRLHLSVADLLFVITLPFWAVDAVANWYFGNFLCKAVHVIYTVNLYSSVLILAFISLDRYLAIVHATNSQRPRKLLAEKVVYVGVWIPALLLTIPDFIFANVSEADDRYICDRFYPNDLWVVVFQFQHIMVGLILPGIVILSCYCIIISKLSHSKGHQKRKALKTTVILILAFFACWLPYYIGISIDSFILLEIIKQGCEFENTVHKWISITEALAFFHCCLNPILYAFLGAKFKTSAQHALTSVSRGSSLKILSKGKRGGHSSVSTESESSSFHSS
C-X-C chemokine receptor type 4 (Homo sapiens), P61073 [E288Q], sequence (P61073 whole entry E288Q): as the sequence (P61073 whole entry) above, with E288Q counted along it
C-X-C chemokine receptor type 4 (Homo sapiens), P61073 [Y45A], sequence (P61073 whole entry Y45A): as the sequence (P61073 whole entry) above, with Y45A counted along it
C-X-C chemokine receptor type 4 (Homo sapiens), P61073 [W195A], sequence (P61073 whole entry W195A): as the sequence (P61073 whole entry) above, with W195A counted along it
C-X-C chemokine receptor type 4 (Homo sapiens), P61073 [D262N], sequence (P61073 whole entry D262N): as the sequence (P61073 whole entry) above, with D262N counted along it
C-X-C chemokine receptor type 4 (Homo sapiens), P61073 [Y116A], sequence (P61073 whole entry Y116A): as the sequence (P61073 whole entry) above, with Y116A counted along it
C-X-C chemokine receptor type 4 (Homo sapiens), P61073 [W94A], sequence (P61073 whole entry W94A): as the sequence (P61073 whole entry) above, with W94A counted along it
C-X-C chemokine receptor type 4 (Homo sapiens), P61073 [D97A], sequence (P61073 whole entry D97A): as the sequence (P61073 whole entry) above, with D97A counted along it

`CC[C@H](C)[C@H](NC(=O)[C@H](CC(=O)O)NC(=O)CNC(=O)[C@H](CCCCN)NC(=O)[C@H](CCCNC(=N)N)NC(=O)[C@H](CCCCN)NC(=O)CCCCCN)C(=O)N[C@@H](CCCNC(=N)N)C(=O)N[C@@H](CCC(N)=O)C(=O)N[C@@H](C)C(=O)N[C@@H](Cc1cnc[nH]1)C(=O)N[C@@H](CS)C(N)=O` (HELM PEPTIDE1{[NCCCCCC(=O)[*:2]].K.R.K.G.D.I.R.Q.A.H.C.[am]}$$$$V2.0): the IC50 in data set [1] and in [2] was over 50000 nM throughout.
`CC(C)C[C@@H](N)C(=O)NCC(=O)N[C@H](C)C(=O)N[C@H](CO)C(=O)N[C@H](Cc1c[nH]c2ccccc12)C(=O)N[C@H](Cc1cnc[nH]1)C(=O)N[C@H](CCCNC(=N)N)C(=O)N1CCC[C@@H]1C(=O)N[C@H](CC(=O)O)C(=O)N[C@H](CCCCN)C(N)=O` (HELM PEPTIDE1{[dL].G.[dA].[dS].[dW].[dH].[dR].[dP].[dD].[dK].[am]}$$$$V2.0): the result in data set [3], in [6], in data set [8] and in data set [10] was inactive. Besides, the inhibition result in data set [4] and in data set [11] was “inactive” in each case. The result in data set [5], in data set [7] and in data set [9] was Active.
Turning to `CC[C@H](C)[C@H](NC(=O)[C@H](CC(=O)O)NC(=O)CNC(=O)[C@H](CCCCN)NC(=O)[C@H](CCCNC(=N)N)NC(=O)[C@H](CCCCN)NC(=O)CCCCCNC(=O)[C@@H](CCCNC(=N)N)NC(=O)[C@@H](CCCCN)NC(=O)[C@@H](CCCCN)NC(=O)[C@@H](CC(=O)O)NC(=O)[C@H]1CCCN1C(=O)[C@@H](CCCNC(=N)N)NC(=O)[C@@H](Cc1cnc[nH]1)NC(=O)[C@@H](Cc1c[nH]c2ccccc12)NC(=O)[C@@H](CO)NC(=O)[C@@H](C)NC(=O)CNC(=O)[C@H](N)CC(C)C)C(=O)N[C@@H](CCCNC(=N)N)C(=O)N[C@@H](CCC(N)=O)C(=O)N[C@@H](C)C(=O)N[C@@H](Cc1cnc[nH]1)C(=O)N[C@@H](CS)C(N)=O`, the outcome in data set [12] was inactive. For the same molecule, the remaining at 48 h, 1000 µM in data set [13] turned out to be 95%. Further, the figures for the inhibition entry in data set [14] and in data set [15] were “Dose-dependent effect” and 100%, respectively. The inhibition (as a rule, the relative decrease from the control value, in per cent) in data set [11] is “Active”.
Consider `CC(C)C[C@@H](N)C(=O)NCC(=O)N[C@H](C)C(=O)N[C@H](CO)C(=O)N[C@H](Cc1c[nH]c2ccccc12)C(=O)N[C@H](Cc1cnc[nH]1)C(=O)N[C@H](CCCNC(=N)N)C(=O)N1CCC[C@@H]1C(=O)N[C@H](CC(=O)O)C(=O)N[C@H](CCCCN)C(=O)N[C@H](CS)C(=O)N[C@H](CS)C(=O)N[C@H](CC(C)C)C(=O)NCC(=O)N[C@H](Cc1ccc(O)cc1)C(=O)N[C@H](CCC(N)=O)C(=O)N[C@H](CCCCN)C(=O)N[C@H](CCCNC(=N)N)C(=O)N1CCC[C@@H]1C(=O)N[C@H](CC(C)C)C(=O)N1CCC[C@@H]1C(=O)NCCCCCC(=O)N[C@@H](CCCCN)C(=O)N[C@H](CCCCN)C(=O)N[C@H](CCCNC(=N)N)C(=O)N[C@H](Cc1ccccc1)C(=O)N[C@H](Cc1ccccc1)C(=O)N[C@H](CC(=O)O)C(=O)NCC(=O)N[C@H](CC(C)C)C(=O)N[C@H](CC(C)C)C(N)=O`, for which the IC50 – broadly, the concentration that gives 50% inhibition – in data set [2] came to 193 nM.
For the molecule `c1cc(CN2CCCNCCNCCCNCC2)ccc1CN1CCCNCCNCCCNCC1`, the result in data set [11] was Active.
As for `CC(C)C[C@@H](N)C(=O)NCC(=O)N[C@H](C)C(=O)N[C@H](CO)C(=O)N[C@H](Cc1c[nH]c2ccccc12)C(=O)N[C@H](Cc1cnc[nH]1)C(=O)N[C@H](CCCNC(=N)N)C(=O)N1CCC[C@@H]1C(=O)N[C@H](CC(=O)O)C(=O)N[C@H](CCCCN)C(=O)N[C@H](CS)C(=O)N[C@H](CS)C(=O)N[C@H](CC(C)C)C(=O)NCC(=O)N[C@H](Cc1ccc(O)cc1)C(=O)N[C@H](CCC(N)=O)C(=O)N[C@H](CCCCN)C(=O)N[C@H](CCCNC(=N)N)C(=O)N1CCC[C@@H]1C(=O)N[C@H](CC(C)C)C(=O)N1CCC[C@@H]1C(=O)NCCCCCC(=O)N[C@@H](CCCCN)C(=O)NCC(=O)N[C@@H](CC(C)C)C(=O)N[C@@H](CC(C)C)C(=O)NCC(=O)N[C@@H](CC(C)C)C(=O)N[C@@H](CO)C(=O)N[C@@H](CCCCN)C(N)=O`, the IC50 in data set [2] is 147 nM.
